In the library only some 1.2% were active in any assay of this set; here they are far more common.
Diaph inh CS: diaphorase inhibition or chemical oxidation counter-screen. diaphorase resazurin-to-resorufin fluorescence, NADH, 16 min; bacterial (C. kluyveri) enzyme, not human. inhibition, % at 20 µM. 0.69% of 190,000 active;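 active means primary screen inhibition at 20 µM above a set limit, cut at about 50% in these data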;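 further: plate controls were DMSO with full reaction for no effect and wells lacking NADH for full effect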
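Benchmarks: positive control wells lacking NADH, neutral wells with DMSO only. System: bacterial diaphorase enzyme (C. kluyveri). Input: 0.14 U/mL diaphorase, enzyme working solution. Detection: resorufin fluorescence, excitation 544 nm, emission 590 nm. Times: 16-min room-temperature incubation before reading.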
PfG6PD inh: PfG6PD (Plasmodium falciparum) enzyme inhibition; PfGluPho enzyme, NADPH resazurin-diaphorase fluorescence; inhibition, % at 20 µM; 0.78% of 350,000 active; AID 504690;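 active means inhibition reaching at least a set limit at 20 µM in the primary screen, cut at about 59% in these data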;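 further: 0% = DMSO wells with substrate and 100% = DMSO wells lacking glucose-6-phosphate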
G6PDH CS: L. mesenteroides G6PDH inhibition counter-screen; AID 1020; 0.12% of 200,000 active; inhibition, % at 5 µM; Purified L. mesenteroides G6PDH, diaphorase/resazurin coupled fluorescence, 45 min; in the data active means inhibition above about 50%
HKDC1 inhibitor: HKDC1 (human) hexokinase inhibition; recombinant HKDC1, G6PDH/diaphorase resazurin coupled fluorescence; inhibition, % at 20 µM; 0.16% of 340,000 active; Q2TB90;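 active means inhibition above about 35% when tested at 20 µM, limit read from the data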;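 further: plate controls were DMSO wells with enzyme for no effect and DMSO wells lacking enzyme for full effect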
Target sequence (Q2TB90 whole entry, looked up): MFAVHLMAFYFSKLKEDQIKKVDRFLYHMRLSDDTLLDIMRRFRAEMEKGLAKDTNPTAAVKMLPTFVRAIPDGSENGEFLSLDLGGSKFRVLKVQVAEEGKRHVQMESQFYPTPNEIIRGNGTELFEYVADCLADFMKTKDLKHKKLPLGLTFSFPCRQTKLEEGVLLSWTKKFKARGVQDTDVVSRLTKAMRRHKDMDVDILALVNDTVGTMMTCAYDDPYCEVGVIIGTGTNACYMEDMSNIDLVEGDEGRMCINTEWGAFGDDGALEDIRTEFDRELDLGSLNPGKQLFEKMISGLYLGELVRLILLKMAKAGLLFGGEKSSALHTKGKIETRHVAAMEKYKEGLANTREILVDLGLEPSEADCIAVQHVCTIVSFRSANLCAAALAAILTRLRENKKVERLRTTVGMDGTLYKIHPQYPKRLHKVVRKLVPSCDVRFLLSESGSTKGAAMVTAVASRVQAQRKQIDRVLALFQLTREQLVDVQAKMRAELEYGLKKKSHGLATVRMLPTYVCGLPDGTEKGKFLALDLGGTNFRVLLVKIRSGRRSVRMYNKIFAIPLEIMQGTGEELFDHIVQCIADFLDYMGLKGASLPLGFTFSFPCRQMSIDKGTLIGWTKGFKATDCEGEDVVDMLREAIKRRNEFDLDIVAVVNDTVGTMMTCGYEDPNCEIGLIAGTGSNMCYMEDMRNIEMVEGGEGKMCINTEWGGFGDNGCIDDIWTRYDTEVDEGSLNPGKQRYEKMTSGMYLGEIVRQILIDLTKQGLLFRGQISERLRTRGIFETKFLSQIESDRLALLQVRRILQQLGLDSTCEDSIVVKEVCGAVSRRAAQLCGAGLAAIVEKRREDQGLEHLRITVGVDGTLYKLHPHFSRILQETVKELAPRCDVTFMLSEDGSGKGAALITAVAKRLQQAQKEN
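Assay system: in-house recombinant HK5 (HKDC1) enzyme. Input: HKDC1 at 5 µg/mL. Medium: Tris pH 8.0 buffer with MgCl2, Tween-20, BSA, BME. Dosing: single 20 µM dose. Schedule: 90 min reaction incubation at room temperature, dark. Signal: resazurin-to-resorufin fluorescence via G6PDH and diaphorase coupling, 525/613 nm. Controls: DMSO-enzyme wells negative, buffer-substituted wells positive.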
An asterisk follows results filed as active; . = no result shown.

SMILES | Diaph inh CS | PfG6PD inh | G6PDH CS | HKDC1 inhibitor
c1coc(C2=Nc3cccc4cccc(c34)N2)c1 | 60* | 43 | 46 | 18
O=C(O)/C=C/c1ccc([N+](=O)[O-])o1 | 10 | -4 | 4 | 17
CSc1cccc(CNC(=O)C2CCC(=O)N(CCc3ccccc3)C2)c1 (centres undefined) | . | -10 | . | .
CCOC(=O)c1ccccc1-c1csc(N)n1 | 81* | -7 | 6 | -5
Cc1ccc(C(=O)NC(=S)/C=C2\N(C)c3ccccc3C2(C)C)cc1 | 67* | 12 | 1 | 4
CCOC(=O)C1CCN(Cc2ccc(O)c3ncccc23)CC1 | 73* | 4 | 50* | -7
CSc1ccccc1NC(=O)CN(C)C(=O)c1ccc(NC(=O)c2cccs2)cc1 | . | 11 | . | 0
CCOP(=O)(OCC)c1nc(/C=C/c2ccccc2)oc1NCc1ccccc1 | 54* | 20 | 6 | 1
COc1ccc(CN2C=C3C(=O)C(C)(OC(=O)CCc4ccccc4)C(=O)C=C3C=C2c2ccc(C#N)cc2)cc1 (centres undefined) | . | 52 | . | 30
O=C(NC(=S)N(CCCCO)C1CCCCC1)c1sc2ccccc2c1Cl | 72* | 20 | 8 | -7
C#CCOCCOCCOCCNc1nc(N2CCN(C(=O)[C@H](CCC(=O)O)n3cc(C(N)Cc4ccc(O)cc4)nn3)CC2)nc(N2CCN(C(=O)[C@H](CCC(=O)O)n3cc(C(N)CC(C)C)nn3)CC2)n1 (some centres undefined) | 57* | -1 | 12 | -1
O=C(NCc1ccco1)c1cccn2c(=O)c3cc4ccccc4cc3nc12 | 66* | . | 35 | .
Cc1ccc(C)c(C(=O)COC(=O)c2n[nH]c3ccccc23)c1 | . | 27 | . | -1
CCN(CC)c1ccc2c(c1)CCCN2 | 59* | . | 35 | .
CCN(CC)CCCNC1=C(Cl)C(=O)c2ccccc2C1=O | 22 | -69 | 54* | 1
O=C(NCC(=O)N1CCN(S(=O)(=O)c2c(F)cccc2F)CC1)c1ccccc1F | . | -4 | . | 2
O=[N+]([O-])c1cc(/C=N\Nc2nccs2)ccc1O | 90* | . | 4 | .
CC(=O)c1cccc(CN(C)CC2CCCN(CCc3ccccc3C)C2)c1 (centres undefined) | . | -9 | . | -6
CC12CCC(C(=O)N(CSC(=S)N/N=C\c3ccccc3)C1=O)C2(C)C (centres undefined) | 58* | 7 | -2 | -20
O=C(COC(=O)C1CCN(S(=O)(=O)c2ccc(Cl)c(C(F)(F)F)c2)CC1)NCC1CCCO1 (centres undefined) | . | -3 | . | .
CCOC(=O)Cc1csc(NC(=O)NC2(C(F)(F)F)Oc3cc(Cl)c(Cl)cc3O2)n1 | 47 | 23 | 51* | 2
CCCCN(C)CCCNC(=O)CN1C(=O)COc2ccc(S(=O)(=O)N3CCOCC3)cc21 | . | 2 | . | -7
Cc1ccccc1N=Cc1cccc(O)c1O | 83* | 47 | 52* | -2
COc1cccc(NC(=O)CN(C)C(=O)c2ccc(NC(=O)CC3SC(N4CCCC4)=NC3=O)cc2)c1 (centres undefined) | . | 2 | . | -1
S=C(Nc1ccc(N2CCOCC2)cc1)Nc1ccc2nc(-c3ccco3)c(-c3ccco3)nc2c1 | 64* | 59 | 40 | 17
SMILES | Diaph inh CS | PfG6PD inh | G6PDH CS | HKDC1 inhibitor
COc1cc(CN2CCN(Cc3ccc(SC)cc3)CC2)cc(OC)c1O | 40 | 25 | 58* | -4
O=[N+]([O-])c1ccc2c(c1)N([O-])C1(CCCCC1)[N+]2=O | . | 60* | . | 23
O=C(CCS(=O)(=O)c1ccccc1)Nc1nc(-c2cccs2)cs1 | 4 | 17 | 50* | 6
CCN(C(=O)Nc1cccc(Cl)c1)c1ccccc1 | . | -1 | . | -3
O=C(CSc1cn(CCNC(=O)c2c(F)cccc2F)c2ccccc12)NCC1CCCO1 (centres undefined) | . | 10 | . | -8
COCCCNC(=O)c1cccn2c(=O)c3cc4ccccc4cc3nc12 | 15 | -73 | 28 | 15
CC(=O)c1ccc(NC(=O)CSc2nnc(-c3ccco3)c(-c3ccco3)n2)cc1 | 81* | 30 | 38 | 12
Cc1ccc(S(=O)(=O)NCc2ccccc2)cc1C(=O)N1CCCC(C(F)(F)F)C1 (centres undefined) | . | 0 | . | 2
O=C(Cc1ccc(Cl)cc1)Oc1cccc2cccnc12 | 42 | -21 | 63* | 2
CCOc1cc(/C=N/O)ccc1OS(=O)(=O)c1ccc(C)cc1 | 18 | 15 | 8 | 1
NC(=O)c1cc[n+](CC2=C(C(=O)O)N3C(=O)[C@@H](NC(=O)C(c4ccccc4)S(=O)(=O)[O-])[C@H]3SC2)cc1 (some centres undefined) | 13 | 71* | 11 | 13
Cc1cccc(Cn2nnc3c2C(=O)c2ccccc2C3=O)c1 | 18 | -4 | 54* | 13
CCOC(=O)N1CCN(C(=O)CSC2=NS(=O)(=O)c3ccccc3N2)CC1 | . | -9 | . | -1
CN(CCOc1ccccc1)C(=O)c1cc(S(=O)(=O)N2CCOCC2)c(Cl)cc1Cl | . | -4 | . | .
O=C(Nc1ccc(C2=CN(Cc3ccccc3)CCC2=O)cc1)OCc1ccccc1 | . | 11 | . | 1
CNC(=O)c1c(NC(=O)c2cccc(C)c2)sc2c1CCC2 | . | 38 | . | 6
COc1cc(/C=N/NC(=O)C(Cc2c[nH]c3ccccc23)NC(=O)OCC(C)C)cc([N+](=O)[O-])c1OCc1ccccc1 (centres undefined) | 71* | -4 | 15 | 8
Nc1ncnc2c1ncn2[C@@H]1O[C@H](CNC(=O)[C@@H](N)Cc2ccc(C(F)(F)F)cc2)[C@@H](O)[C@H]1O | . | 2 | . | -5
C[C@@H]1CN([C@H](C)CO)C(=O)CCCn2cc(nn2)CO[C@H]1CN(C)C(=O)Nc1ccccc1 | . | 9 | . | .
O=C1OC(c2ccc(O)cc2)(c2ccccc2O)c2ccccc21 (centres undefined) | . | -33 | . | 0
Cc1cc(C(=O)COc2cccnc2[N+](=O)[O-])c(C)n1Cc1cccs1 | 60* | 9 | 11 | 12
CCN(CC)CCN1C(=O)C(O)=C(C(=O)c2ccco2)C1c1ccccn1 (centres undefined) | 60* | 11 | 10 | 1
CC(=O)c1ccc(N2CCN(C(=O)c3cc(-c4cccnc4)nc4ccc(Br)cc34)CC2)cc1 | 52* | -4 | 8 | 0
CC(Sc1ccc2c(c1)OCCO2)C(=O)Nc1ccc2c(c1)OCO2 (centres undefined) | 25 | -19 | 5 | 1
Cc1cc(C)cc(Nc2cc(=O)n(C3CCCCC3)c(=O)[nH]2)c1 | 17 | -4 | 2 | 5
SMILES | Diaph inh CS | PfG6PD inh | G6PDH CS | HKDC1 inhibitor
COc1cc(CN2CCN(S(=O)(=O)c3ccc(NC(C)=O)cc3)CC2)cc(OC)c1O | 43 | 9 | 52* | 8
COc1cc(OC)cc(-c2nc(-c3ccccc3OC)no2)c1 | 6 | 2 | 3 | -1
Cc1ccc2ncc(S(=O)(=O)c3ccccc3)c(N3CCCCC3C)c2c1 (centres undefined) | . | 9 | . | 3
O=C(CSc1nnc(-c2ccncc2)n1-c1ccccc1)NC1CC1 | . | -2 | . | -2
COc1ccc(-n2cccc2/C=C2\C(=N)N3N=C(C(C)C)SC3=NC2=O)cc1 | 24 | -20 | -4 | -5
CCOc1cc(/C=N/NC(=O)c2ccc(-c3csc(Nc4ccc(C)cc4)n3)cc2)ccc1OCC(=O)O | 32 | 2 | -4 | 6
O=C(CCN1C(=O)C2C3C=CC(C4CC34)C2C1=O)Oc1cccc2cccnc12 (centres undefined) | 24 | -13 | 53* | 6

From PubChem
